Reference: ChEMBL document CHEMBL1129690, “Design, synthesis, and structure-activity relationship studies of novel 1-[(1-acyl-4-piperidyl)methyl]-1H-2- methylimidazo[4,5-c]pyridine derivatives as potent, orally active platelet-activating factor antagonists” (J Med Chem, 1996)

Columns and labels:
Canis familiaris [1] = assay: Inhibition of PAF-induced platelet aggregation in whole blood obtained after 4 hr from dog injected with an intravenous dose of 1 mg/Kg of compound; format: functional, Canis lupus familiaris
Method in brief: (§1)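 Male Beagle dogs (8-12 kg) dosed once at 1 mg/kg iv. Venous blood drawn before dosing and at 4 and 6 h, anticoagulated with 3.8% citrate (1:9) and diluted 1:1 in saline.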

Mus musculus [2] = assay: Dosage required to inhibit PAF-induced mortality in mice by 50% through intravenous route; format: functional; conditions: read-out: ID50 (the source's name)
Method in brief: (§2)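 Male Swiss mice, 22-26 g, groups of 10. Test article given iv (10 mL/kg, saline vehicle) 5 min before, or po (20 mL/kg, 1% Tween 80) 60 min before, tail-vein C-18-PAF 100 µg/kg plus propranolol 1 mg/kg. Mortality scored 2 h after PAF; % inhibition vs vehicle controls. ID50 by linear regression, ≥4 points.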

Mus musculus [3] = assay: Dosage required to inhibit PAF-induced mortality in mice by 50% through oral administration; format: functional; conditions: read-out: ID50 (the source's name); method in brief: as §2
Oryctolagus cuniculus = species on record: Oryctolagus cuniculus; assay: Concentration required to inhibit PAF-induced maximum platelet aggregation in rabbit platelet-rich plasma; format: functional
Method in brief: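 PRP prepared by centrifugation at 250g, 10 min, 4 °C, and diluted with platelet-poor plasma (3000g, 10 min) to 3.5 × 10⁵ platelets/mm³. Aggregation triggered by C-18-PAF at 1.5 × 10^-8 M and read on a dual-channel aggregometer. IC50 from linear regression of at least four points, each the mean of one to three independent experiments.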

Rattus norvegicus = assay: Dose required to reduce the lowering of the arterial blood pressure caused by PAF by 50% after intravenous administration in rats; format: functional; conditions: read-out: ID50 (the source's name)
Method in brief: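 Rats with both femoral veins catheterized, one for test compound and one for PAF (0.5 µg/kg). Compound given iv in saline (1 mL/kg) 3 min before PAF. Blood pressure monitored; % inhibition of hypotension calculated versus controls. ID50 from linear regression of at least four doses, each the mean of two or more independent experiments.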

Mus musculus [4] = assay: Percentage of inhibition by the compound against PAF-induced mortality in mice 5 hr after intravenous administration of 1 mg/Kg; format: functional
Method in brief: (§3)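 Male Swiss mice given single 1 mg/kg iv dose at time 0. C-18-PAF 100 µg/kg plus propranolol 1 mg/kg injected by lateral tail vein at later times (10-40 mice/time). Deaths scored 2 h after PAF. Percentage inhibition of mortality vs vehicle (saline) controls recorded at each time.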

Mus musculus [5] = assay: Percentage of inhibition by the compound against PAF-induced mortality in mice 3 hr after intravenous administration of 1 mg/Kg; format: functional; method in brief: as §3
Canis familiaris [6] = assay: Inhibition of PAF-induced platelet aggregation in whole blood obtained after 6 hr from dog injected with an intravenous dose of 1 mg/Kg of compound; format: functional, Canis lupus familiaris; method in brief: as §1
Mus musculus [7] = assay: Percentage of inhibition by the compound against PAF-induced mortality in mice 7 hr after intravenous administration of 1 mg/Kg; format: functional; method in brief: as §3
Mus musculus [8] = assay: Compound after an intravenous dose of 0.03 mg/Kg was tested for the inhibition of PAF-induced mortality in mice; format: functional; method in brief: as §2
Mus musculus [9] = assay: Compound after an intravenous dose of 0.01 mg/Kg was tested for the inhibition of PAF-induced mortality in mice; format: functional; method in brief: as §2

SMILES	Inhibition (Canis familiaris [1]) [%]	ED50 (Mus musculus [2]) [µg/kg]	ED50 (Mus musculus [3]) [mg/kg]	IC50 (Oryctolagus cuniculus) [nM]	ED50 (Rattus norvegicus) [mg/kg]	inhibition in vivo at 1 mg/kg (Mus musculus [4]) [%]	inhibition in vivo at 1 mg/kg (Mus musculus [5]) [%]	Inhibition (Canis familiaris [6]) [%]	inhibition in vivo at 1 mg/kg (Mus musculus [7]) [%]	inhibition in vivo at 0.03 mg/kg (Mus musculus [8]) [%]	inhibition in vivo at 0.01 mg/kg (Mus musculus [9]) [%]
Cc1ncccc1C(C#N)N1CCN(C(=O)CNC(c2ccccc2)c2ccccc2)CC1 (configuration not stated)	39	9	0.3	40	0.021	15	30				
Cc1nc2cnccc2n1CC1CCN(C(=O)CC(c2ccccc2)c2ccccc2)CC1	100	0.8	0.092	7.6		100	100	100	100		
N#CC(c1cccnc1)C1CCN(C(=O)CNC(c2ccccc2)c2ccccc2)CC1 (configuration not stated)			2.6	24	0.03						
CCOC[C@@H](NC(=O)N1CCC(Cn2c(C)nc3cnccc32)CC1)c1ccccc1		10	1	17							
CCOC(=O)[C@H](NC(=O)N1CCC(Cn2c(C)nc3cnccc32)CC1)c1ccccc1		20	> 1	150	0.069						
Cc1nc2cnccc2n1CC1CCN(C(=O)CC(O)(c2ccccc2)C(F)(F)F)CC1 (configuration not stated)		2.9	0.032	36		90			70		
CCOC(=O)C(CC(=O)N1CCC(Cn2c(C)nc3cnccc32)CC1)c1ccccc1 (configuration not stated)				12	0.17					45	
Cc1nc2cnccc2n1CC1CCN(C(=O)CNC(c2ccccc2)c2ccccc2)CC1		4.1	1	13	0.067						
CCOC(=O)[C@H](CC(C)C)NC(=O)N1CCC(Cn2c(C)nc3cnccc32)CC1		2.7	> 1	12	0.03						
Cc1nc2cnccc2n1CC1CCN(C(=O)N[C@H](C)c2ccccc2)CC1	100	4.7	1	13		56		77	22		
Cc1nc2cnccc2n1CC1CCN(C(=O)CC(C)c2ccccc2)CC1 (configuration not stated)		3	1	12							
COc1ccccc1CCC(=O)N1CCC(Cn2c(C)nc3cnccc32)CC1		3.3	> 1	15	0.045						
Cc1nc2cnccc2n1CC1CCN(C(=O)C=C(c2ccccc2)c2ccccc2)CC1		3.7	> 1	240	0.011						
Cc1nc2cnccc2n1CC1CCN(C(=O)CCc2ccccc2)CC1		13	> 1	60	> 5						
Cc1nc2cnccc2n1CC1CCN(S(=O)(=O)CC(C)(C)c2ccccc2)CC1			> 1	6.2	0.087						50
COc1ccccc1N(C)CC(=O)N1CCC(Cn2c(C)nc3cnccc32)CC1	100	6.6	> 1	14	0.063	90		87	70		
Cc1nc2cnccc2n1CC1CCN(C(=O)CC(O)(c2ccccc2)c2ccccc2)CC1		30	0.03	640	0.013						

SMILES	Inhibition (Canis familiaris [1]) [%]	ED50 (Mus musculus [2]) [µg/kg]	ED50 (Mus musculus [3]) [mg/kg]	IC50 (Oryctolagus cuniculus) [nM]	ED50 (Rattus norvegicus) [mg/kg]	inhibition in vivo at 1 mg/kg (Mus musculus [4]) [%]	inhibition in vivo at 1 mg/kg (Mus musculus [5]) [%]	Inhibition (Canis familiaris [6]) [%]	inhibition in vivo at 1 mg/kg (Mus musculus [7]) [%]	inhibition in vivo at 0.03 mg/kg (Mus musculus [8]) [%]	inhibition in vivo at 0.01 mg/kg (Mus musculus [9]) [%]
CC/C(=C\C(=O)N1CCC(Cn2c(C)nc3cnccc32)CC1)c1ccccc1			> 1	13	0.0054					50	
Cc1nc2cnccc2n1CC1CCN(C(=O)OCC2(c3ccccc3)CC2)CC1		12	> 1	35							
Cc1nc2cnccc2n1CC1CCN(C(=O)NC2(c3ccccc3)CC2)CC1		2	0.3	17							
CCCC(CC(=O)N1CCC(Cn2c(C)nc3cnccc32)CC1)c1ccccc1 (configuration not stated)		10	1	11							
CCOC(=O)[C@@H](NC(=O)N1CCC(Cn2c(C)nc3cnccc32)CC1)c1ccccc1			> 1	16	0.061						50
Cc1nc2cnccc2n1CC1CCN(C(=O)NC(c2ccccc2)c2ccccc2)CC1		> 30	> 1	8.1	0.14						
COC(=O)NC(CC(=O)N1CCC(Cn2c(C)nc3cnccc32)CC1)c1ccccc1 (configuration not stated)		2.7	0.1	12	0.035						
Cc1nc2cnccc2n1C1CCN(C(=O)CC(c2ccccc2)c2ccccc2)CC1			> 3	100	0.41						
Cc1nc2cnccc2n1CC1CCN(C(=O)CC(C)(C)c2ccccc2)CC1	100	2.7	1	6.7		88		100	50		
Cc1nc2cnccc2n1CC1CCN(C(=O)CC(C)(O)c2ccccc2)CC1 (configuration not stated)	59	2.9	1	6.9		80		43	60		
Cc1nc2cnccc2n1CC1CCN(C(=O)CN(C)c2ccccc2)CC1		> 30	> 1	23	0.31						
Cc1nc2cnccc2n1CC1CCN(C(=O)N[C@@H](C)c2ccccc2)CC1			> 1	41	0.21					45	
COC/C(=C\C(=O)N1CCC(Cn2c(C)nc3cnccc32)CC1)c1ccccc1		7.9	> 1	18	0.022						
COC(=O)NC(CC(=O)N1CCC(n2c(C)nc3cnccc32)CC1)c1ccccc1 (configuration not stated)				1300	0.56						
COC(=O)NC(CC(=O)N1CCN(C(C#N)c2cccnc2C)CC1)c1ccccc1 (configuration not stated)		5.5	0.044	41	0.015						
Cc1nnc2n1-c1sc(CCC(=O)N3CCOCC3)cc1C(c1ccccc1Cl)=NC2 [APAFANT]	100	84	1.24	91	0.17	27	55	55	31		
CCOC(=O)[C@H](CC(C)C)N(C)S(=O)(=O)c1ccc(Cn2c(C)nc3cnccc32)cc1 [LEXIPAFANT]	100	2.1	0.11	3.6	0.0037	95	100	100	56		
